Experimental data taken from PMC9798253 (Protein Science : A Publication of the Protein Society, 2023).

What was measured:
[1] = system: GST-tagged TRD domain of MECP2 (170–325 of NP_004983); experiment: Peptide SPOT array binding of ADD peptides to GST-TRD; settings: 25 nM GST-TRD; 1 h; ECL detection (anti-GST)
In short: (§1)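 The cellulose-bound peptide arrays included alanine-substituted variants. Purified protein was applied for 1 h. Detection used anti-GST (1:12,000) or anti-MBP (1:10,000) for 1 h, then HRP secondary for 1 h.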

[2] = system: GST-TRD (TRD domain of MECP2); experiment: GST-pulldown of MBP-ADD; type: binding; settings: 1 μg each protein; 25 mM Tris/HCl pH 8, 200 mM KCl; 1 h, 6°C; SDS-PAGE
[3] = system: ADD D529A/D530A/D531A triple mutant; experiment: Peptide SPOT array binding of TRD peptides to ADD triple mutant; design: species or system human; settings: 25 nM ADD mutant; 1 h; ECL detection
In short: as §1

Substance | TRD binding of ADD peptides on SPOT array [1] | also measured
ADD 496–510: ADD surface peptide on SPOT array, WT sequence | showed TRD binding with the WT sequence | 
ADD 522–536: ADD surface peptide on SPOT array, WT sequence | showed TRD binding with the WT sequence | 
ADD 592–606: ADD surface peptide on SPOT array, WT sequence | showed TRD binding with the WT sequence | 
MBP-ADD: ADD domain of DNMT3A (476–614 of Q9Y6K1) as maltose‐binding protein (MBP) fusion |  | pulldown of MBP-ADD by GST-TRD [2]: strong and specific pulldown
TRD residues 214–228: 15mer SPOT peptide, TRD residues E214‐T228, WT peptide (EKSPGKLLVKMPFQT) |  | binding of ADD D529A/D530A/D531A triple mutant to TRD peptide on SPOT array [3]: Binding was lost
